According to PubChem BioAssay AID2097 (Broad Institute, 2009):
In all, about 300,000 compounds went through this assay and about 120 (0.04%) were called active.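 The calls were made as follows: active = more than half of replicate wells score below -50%, meaning over 50% inhibition versus plate controls; inconclusive = some replicates but at most half score below -50%; inactive = no replicate scores below -50%.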 The entries come from a sample that favours actives as a whole.

Target: Glycogen synthase kinase-3 beta (Homo sapiens) (UniProt P49841)
Sequence (P49841 whole entry, looked up): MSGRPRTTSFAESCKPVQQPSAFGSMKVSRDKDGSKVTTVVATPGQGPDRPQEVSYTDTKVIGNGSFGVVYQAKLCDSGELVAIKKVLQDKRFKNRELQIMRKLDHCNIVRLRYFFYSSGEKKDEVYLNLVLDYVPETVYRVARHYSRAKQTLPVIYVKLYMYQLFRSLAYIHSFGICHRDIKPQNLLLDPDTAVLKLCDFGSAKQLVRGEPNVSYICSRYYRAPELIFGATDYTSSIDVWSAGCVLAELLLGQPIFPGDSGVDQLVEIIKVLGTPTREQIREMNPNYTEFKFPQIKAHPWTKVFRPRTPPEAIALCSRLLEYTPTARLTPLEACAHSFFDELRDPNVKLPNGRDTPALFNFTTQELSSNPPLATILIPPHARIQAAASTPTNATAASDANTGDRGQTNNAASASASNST
Experiment: human GSK3beta kinase inhibitors, primary screen, biochemical, cell-free homogeneous, HTS (AID 2097);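 also: 0% = median DMSO wells and -100% = median GW8510 positive control wells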
Details: GST-GSK3beta kinase, ADP-Glo luminescence, 60 min; at 10 µM; stronger effect = lower value
In short: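 Test system: GST-fused GSK3beta enzyme, cell-free | Quantity: 1.6 ng GST-GSK3beta enzyme per well | Reagent: 25 µM ATP with peptide substrate | Schedule: 60 min enzyme reaction, room temperature | Signal: Luminescent ADP-Glo measurement of ADP formed | Read-out basis: Score relative to plate controls | Control set: DMSO and 20 µM GW8510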

SMILES | activity score (negative = inhibition)
CC1CN(c2nc(Nc3ccccc3)nc(N)c2[N+](=O)[O-])CC(C)O1 (centres undefined) | -27.9% (inactive)
Nc1nonc1-n1nnc(C(=O)N/N=C\c2ccncc2)c1CN1CCCCC1 | -94.2% (active)
CCOC(=O)C1=C(CC)Nc2ccccc2N=C1NC(=O)c1cccc(S(=O)(=O)N2CCCC2)c1 | 3.96% (inactive)
CCC(C(=O)OCC(=O)Nc1ccccc1-c1ccccc1)c1ccccc1 (centres undefined) | 0.894% (inactive)
C1=C(N2CCOCC2)/C(=C/c2nc3ccccc3[nH]2)CC1 | -1.13% (inactive)
CCN(C(=O)C1CCCN(c2nc(-c3ccc(OC)cc3)no2)C1)c1ccc(OC)cc1 (centres undefined) | -3.3% (inactive)
COC(=O)C1=NNC2(c3ccc(C)cc3)C(=O)N(c3cccc(C)c3C)C(=O)C12 (centres undefined) | 1.69% (inactive)
Cc1cc(/C=N/Nc2ccc([N+](=O)[O-])cn2)c(C)n1-c1cccc(C(=O)O)c1 | -14.7% (inactive)
CC(=O)Nc1ccccc1OC(C)C(=O)N1CCC(C)CC1 (centres undefined) | 0.974% (inactive)
C=CCOc1c2ccc(C(=O)N(CC)c3ccc(OC)cc3)cc2nn1C | 0.746% (inactive)
Nc1nc(NCCCN2CCOCC2)nc(Nc2ccccc2)c1[N+](=O)[O-] | -73.5% (active)
COc1ccccc1N(C)C(=O)c1cc(S(=O)(=O)N2CCc3ccccc32)cn1C | 0.131% (inactive)
Cc1c(NC(=S)NC(=O)CCc2ccccc2)c(=O)n(-c2ccccc2)n1C | 0.697% (inactive)
O=C(CCCN1C(=O)CSc2ncccc21)N1CCN(c2cccc(C(F)(F)F)c2)CC1 | -4.32% (inactive)
O=C(C1CC1)N1N=C2CCCCC2C1(O)C(F)(F)F (centres undefined) | -1.66% (inactive)
COc1ccccc1-n1c(=S)[nH]c2c(sc(=S)n2-c2ccc(C)cc2C)c1=O | -0.962% (inactive)
CN(C)S(=O)(=O)c1ccc(N2CCCC2)c(C(=O)Nc2ccc(Br)cc2F)c1 | 3.14% (inactive)
Cc1cc(C)n2nc(C(=O)N(C)C(c3ccccc3)c3ccccc3)nc2n1 | -1.04% (inactive)
CSC1=NC2(C)CCCCC2C12C=CC(=O)C=C2 (centres undefined) | 2.87% (inactive)
COc1ccccc1NC(=O)CCC(=O)N1CC(C)Oc2ccc(C)cc21 (centres undefined) | -0.0566% (inactive)
O=C(Nc1ccccc1)Nc1nnc(COc2ccccc2F)s1 | 0.847% (inactive)
CCc1nn(CCCC(=O)Nc2ccc(C)cc2C)c(=O)c2cc3occc3n12 | 2.31% (inactive)
Cc1nc(C)c(-c2nnc(-c3cccc(S(=O)(=O)N(C)C)c3)o2)cc1C(=O)NN | -3.56% (inactive)

SMILES | activity score (negative = inhibition)
COc1ccc(S(=O)(=O)NCCCCOc2ccc(Cl)cc2)cc1 | -0.131% (inactive)
CCN(CC(=O)Nc1ccccc1C(F)(F)F)C(=O)CSCc1c(C)noc1C | -1.14% (inactive)
COC(C[C@H](O)CC(=O)[C@@H](C)OCc1ccccc1)OC | -8.84% (inactive)
CC(=O)Nc1ccc(C(=O)Nc2cccc(S(=O)(=O)NC3=NCCC3)c2)cc1 | 1.23% (inactive)
COc1ccc(C(=O)C2CCCN(C(=O)c3ccc(OC)o3)C2)c(C)c1 (centres undefined) | 0.0837% (inactive)
CC(=O)N1CCSc2ccc(S(=O)(=O)N3CCC(C)CC3)cc21 | 1.34% (inactive)
Cc1ccc(OCC(=O)Nc2ccc(C(=O)O)cc2NC(=O)COc2ccc(C)c(C)c2)cc1C | 2.29% (inactive)
CC(=O)N1CC[n+]2c(-c3ccc([N+](=O)[O-])cc3)csc21 | -0.11% (inactive)
Cc1ccc(C2SCC(=O)N2c2ccccc2)cc1 (centres undefined) | -1.18% (inactive)
O=C(CSc1ccc(-c2ccc(-n3cccn3)cc2)nn1)Nc1ccc([N+](=O)[O-])cc1 | -1.44% (inactive)
COc1ccc(-n2nc(C(=O)NCC(=O)N3CCCCCC3)c3ccccc3c2=O)cc1Cl | -0.439% (inactive)
CCCCn1c(=O)c(CCC(=O)OCC(=O)Nc2ccc(C)c(Cl)c2)nc2ccccc21 | -3% (inactive)
C=CCn1cc(C(=O)NCc2ccc(Cl)cc2)c(=O)c2cc(S(=O)(=O)N(CC)CC)ccc21 | 4.27% (inactive)
Cc1cc(C)c(-c2csc(NC(=O)CCCc3nc4ccccc4c(=O)[nH]3)n2)c(C)c1 | 2.17% (inactive)
Cc1ccc(C(=O)NC2CCN(C(=O)Nc3ccccc3Cl)CC2)cc1 | 2.37% (inactive)
NC(=O)C[n+]1cccc(C(N)=O)c1 | 2.13% (inactive)
CCc1nnc(NC(=O)CSCc2cc(=O)n3cc(C)sc3n2)s1 | 1.76% (inactive)
O=S(=O)(NC1CC1)c1ccc(F)c(F)c1 | 1.68% (inactive)
CCn1cc(C(=O)NCCC(=O)NCCO)c(=O)c2cc3c(cc21)OCO3 | -2.21% (inactive)
Cc1ccn2c(=O)c(NC(=O)c3cccc4ccccc34)c(C)nc2c1 | -0.598% (inactive)
Cn1c(=O)[nH]c(=O)c2c1nc(N1CCN(C(c3ccccc3)c3ccccc3)CC1)n2CCO | -22.6% (inactive)
CCCc1ccc(OCC(O)CN2CCN(C(=O)OCC)CC2)cc1 (centres undefined) | 4.1% (inactive)
CCOC(=O)C[C@H]1c2ccc(C(F)(F)F)cc2S(=O)(=O)N1c1ccccc1 | 3.21% (inactive)

SMILES | activity score (negative = inhibition)
CC(C)n1cnc2c(Nc3cccc(Cl)c3)nc(N(CCO)CCCO)nc21 | -11.5% (inactive)
COc1ccc(OC)c(-c2csc(NC(=O)C3=NNC(=O)CC3)n2)c1 | -0.495% (inactive)
COc1ccc(C2OCC3(CO2)SC(=O)NC3=O)cc1OC (centres undefined) | -1.61% (inactive)
COc1ccc(NC(=O)CCC(=O)N2CCN(S(=O)(=O)c3ccc(C)cc3)CC2)c(OC)c1 | -0.163% (inactive)
CC(=O)C1=C(C)NC(C)=C(C(C)=O)C1c1cn(-c2ccccc2)nc1-c1cccs1 | -1.7% (inactive)
CC(C)(C)NC(=O)CN(C(=O)c1csnn1)c1ccccc1-c1ccccc1 | -0.766% (inactive)
CC(C)Cc1ccc(C(C)C(=N)N)cc1 (centres undefined) | -0.885% (inactive)
CN(Cc1ccccc1)CC(O)COc1ccc(CNCc2cc3ccccc3s2)cc1 (centres undefined) | 2.68% (inactive)
CC1(C)Cc2ccccc2/C(=C/C(=O)c2ccccc2)N1 | -1.05% (inactive)
COc1ccc(N(Cc2ccc(N(C)C)cc2)C(=O)c2ccc(S(C)(=O)=O)cc2)cc1 | 1.2% (inactive)
O=C(N/N=C/c1ccccc1O)/C(=C/c1ccccc1)CCO | 0.241% (inactive)
Cc1c(C(=O)NCCN(C)C)oc2ccc(S(=O)(=O)N3CCCC3)cc12 | -4.78% (inactive)
Cc1nnc(C)c2c(C)n(N)c(C)c12 | 1.96% (inactive)
O=C(OCc1nnc(-c2ccccc2)o1)c1cc(=O)[nH]c2ccccc12 | -0.304% (inactive)
COc1ccc(C(=O)NC(C)Cn2nc(C)cc2C)cc1OC1CCN(C(C)=O)CC1 (centres undefined) | -1.16% (inactive)
CCS(=O)(=O)N1CCC(N2CCN(c3ccccc3)CC2)CC1 | 1% (inactive)
COc1ccccc1N1CCC(N2CCN(CC(C)(C)C)C(CCO)C2)CC1 (centres undefined) | -1.04% (inactive)
Cc1nn(-c2ccccc2)c2c1c(C)c(CCC(=O)NCC1CCCO1)c(=O)n2C (centres undefined) | -0.881% (inactive)
Nc1cccnc1Sc1ccccc1 | -4.02% (inactive)
CCOc1ccc(NC(=O)c2ccc(NC(=O)CN3C(=O)C(=O)N(CC(C)C)C3=O)cc2)cc1 | 0.0927% (inactive)
COc1cc(/C=N\Nc2ccc([N+](=O)[O-])cn2)ccc1OCC(=O)O | -70.1% (active)
Oc1c(Cl)cc(Cl)cc1/C=N/c1ncn[nH]1 | 0.992% (inactive)
OCCCNc1nccc(-c2cc(Nc3cccc(Cl)c3)ncn2)n1 | -98.4% (active)

SMILES | activity score (negative = inhibition)
COc1ccccc1C(=O)Nc1ccnn1C1CCN(C(=O)C(C)(C)C)CC1 | -0.909% (inactive)
COc1ccc2c(c1OC)C(=O)N(c1ccc(O)cc1)C2 | -1.79% (inactive)
O=C(NCc1cccnc1)c1cc(S(=O)(=O)N2CCOCC2)c(Cl)cc1Cl | -0.415% (inactive)
COc1ccc(CNS(=O)(=O)c2cc3c4c(c2)CCN4C(=O)CC3)cc1 | 0.199% (inactive)
CN(CCC1CCOCC1)C(=O)CC1C(=O)NCCN1Cc1cccc(F)c1 (centres undefined) | -0.992% (inactive)
CC1CC2=C(CC1/C=N/NC(N)=S)C(C)(C)CCC2 (centres undefined) | -1.32% (inactive)
Cc1ccc([N+](=O)[O-])cc1S(=O)(=O)N1CCCN(C)CC1 | -1.01% (inactive)
CN1CCN(/N=C2/C(=O)Nc3ccc([N+](=O)[O-])cc32)CC1 | -63.8% (active)
CN1CCN(/N=C/c2ccc(-c3ccc([N+](=O)[O-])cc3)o2)CC1 | -0.646% (inactive)
COCCn1c(C)cc(C(=O)CSc2nc3ccccc3c(=O)n2C(C)COC)c1C (centres undefined) | -2.4% (inactive)
Cc1cccc(-c2nc3c(c(SCC(=O)N4CCOCC4)n2)CCCC3)c1 | -0.852% (inactive)
COc1ccc2ccccc2c1CNCc1ccccn1 | -4.15% (inactive)
O=C(Nc1cccc(Cl)c1)Nc1ccccc1NS(=O)(=O)c1cccs1 | 1.54% (inactive)
O=C(NCc1ccco1)/C(=C\c1cccc([N+](=O)[O-])c1)NC(=O)c1ccco1 | -2.64% (inactive)
N/C(=N\OC(=O)CCCC(=O)O)c1ncc(C(F)(F)F)cc1Cl | 1.16% (inactive)
C/C(CC(=O)NCc1ccc(Cl)cc1)=N\NC(=O)COc1ccc(C)cc1Br | -2.78% (inactive)
COc1cc(C(=O)NCc2nnc(SCC(=O)Nc3nc4ccc(C)cc4s3)o2)cc(OC)c1OC | -2.02% (inactive)
CC(C)(C)c1ccc(C(=O)NNC(=O)Cc2ccccc2)cc1 | -1.05% (inactive)
O=CN1CCN(C(=O)c2ccc3c(c2)OCO3)CC1 | 2.93% (inactive)
C=C(C)C(=O)O[C@H]1C/C(C)=C\C(=O)/C=C(\C)[C@H](O)[C@@H]2OC(=O)C(=C)[C@@H]21 | 2.58% (inactive)
